This is an account of results in ChEMBL document CHEMBL1126926, “Nonprostanoid prostacyclin mimetics. 5. Structure-activity relationships associated with [3-[4-(4,5-diphenyl-2-oxazolyl)-5- oxazolyl]phenoxy]acetic acid” (J Med Chem, 1993).

Assay [1] is filed under the species Homo sapiens. The assay can be described thus: (§1) In vitro inhibition of 5.86 uM ADP-induced human platelet aggregation in platelet rich plasma (PRP). It is filed as functional. In outline: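 Human blood drawn into 1/10 volume 3.8% sodium citrate and spun 10 min at 140g to give platelet-rich plasma. Compound in DMSO added to PRP 3 min before 5.86 μM ADP. Aggregation read by Born turbidimetric aggregometry (Mustard modification) against vehicle controls over various concentrations. IC50 taken from dose-response curves, single determinations or mean of duplicates.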

Assay [2] is filed under the species Homo sapiens. The assay is described as follows: Compound tested for percent inhibition against 5.86 uM ADP-induced human platelet aggregation in platelet rich plasma (PRP). It is filed as functional. In a few lines:
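Citrated human PRP (blood spun 10 min at 140g) preincubated 3 min with compound in DMSO, then challenged with 5.86 μM ADP. Born aggregometry (Mustard modification), compared with vehicle controls. Value is percent inhibition at a single stated concentration, from a single experiment or mean of duplicates.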

Assay [3] is filed under the species Homo sapiens. The assay can be described thus: Inhibitory concentration for displacing [3H]iloprost from human platelet membrane at 5.4 nM at 37 degree C.
The species named for assay [4] is Homo sapiens. The assay is described as §1. It is filed as functional. The source holds these as a separate data set.

The structures appear in SMILES notation. pIC50: −log10 of the molar value.

For orientation: pIC50 means the negative decadic logarithm of the IC50, by convention in mol/L. Regarding `O=C(O)CCCCCCc1ocnc1-c1nc(-c2ccccc2)c(-c2ccccc2)o1`, in the assay listed under Homo sapiens [1], the pIC50 is 6.38.

As for `O=C(O)COc1cccc(-c2ocnc2-c2nnc(-c3ccccc3)n2-c2ccccc2)c1`, in the assay filed under Homo sapiens [1], the pIC50 was less than 4.15.

The Inhibition is the drop in the measured response relative to a control, in per cent. High values mean strong suppression, low ones little suppression. The molecule `O=C(O)COc1cccc(-c2oc(-c3ccccc3)nc2-c2nc(-c3ccccc3)c(-c3ccccc3)o2)c1` came in with an Inhibition in the assay listed under Homo sapiens [2] of 36%. The pIC50 in the assay filed under Homo sapiens [1] was less than 4.22.

As to `O=C(O)COc1cccc(-c2ocnc2-c2nc(-c3ccccc3)c(-c3ccccc3)o2)c1`, the pIC50 in the assay listed under Homo sapiens [3] is 8.27; in the assay filed under Homo sapiens [4] it was 7.57.

The molecule `O=C(O)COc1cccc(-c2ocnc2-c2nc(-c3ccsc3)c(-c3ccsc3)o2)c1` gave a pIC50 in the assay listed under Homo sapiens [1] of 6.35.

In turn, `O=C(O)CCCCOc1ccccc1-c1nc(-c2ccccc2)c(-c2ccccc2)o1` had a negative logarithm of the IC50 (pIC50) in the assay listed under Homo sapiens [1] of less than 4.12.

Consider `O=C(O)CCCCCCCc1ocnc1-c1nc(-c2ccccc2)c(-c2ccccc2)o1`, for which the negative-log IC50 (pIC50) in the assay listed under Homo sapiens [1] is 4.94.

In the assay filed under Homo sapiens [4], `O=C(O)COc1cccc(-c2[nH]ncc2-c2nc(-c3ccccc3)c(-c3ccccc3)o2)c1` gave a pIC50 of 6.74.

Regarding `c1ccc(-c2nc(-c3ncoc3-c3cccc(OCc4nn[nH]n4)c3)oc2-c2ccccc2)cc1`, in the assay listed under Homo sapiens [1], the pIC50 is 6.89.

Regarding `Cc1nc(-c2nc(-c3ccccc3)c(-c3ccccc3)o2)c(-c2cccc(OCC(=O)O)c2)o1`, the pIC50 in the assay filed under Homo sapiens [3] is 7.44; in the assay filed under Homo sapiens [4] it was 7.30.

Regarding `Cc1ccc(-c2nc(-c3ncoc3-c3cccc(OCC(=O)O)c3)oc2-c2ccc(C)cc2)cc1`, the pIC50 in the assay filed under Homo sapiens [1] is 7.00.

In the assay filed under Homo sapiens [3], `O=C(O)COc1cccc(/C=C\c2nc(-c3ccccc3)c(-c3ccccc3)o2)c1` showed a pIC50 of 8.22.

For `CC#CCC(C)[C@H](O)/C=C/[C@@H]1[C@H]2C/C(=C/CCCC(=O)O)C[C@H]2C[C@H]1O` (some centres not stated) [ILOPROST], in the assay listed under Homo sapiens [3], the pIC50 is 7.32.

Consider `O=C(O)CCCCCCCCc1nc(-c2ccccc2)c(-c2ccccc2)o1`, for which, in the assay listed under Homo sapiens [1], the negative logarithm of the IC50 (pIC50) is 5.60.

The molecule `O=C(O)CCCc1ocnc1-c1nc(-c2ccccc2)c(-c2ccccc2)o1` registered an Inhibition in the assay filed under Homo sapiens [2] of 44%. Also, in the assay listed under Homo sapiens [1], the pIC50 was less than 4.10.

The molecule `O=C(O)CCCCc1ocnc1-c1nc(-c2ccccc2)c(-c2ccccc2)o1` showed a pIC50 in the assay filed under Homo sapiens [1] of 4.80.

For `Cn1cc(-c2nc(-c3ccccc3)c(-c3ccccc3)o2)c(-c2cccc(OCC(=O)O)c2)n1`, the pIC50 in the assay filed under Homo sapiens [3] is 6.52; in the assay listed under Homo sapiens [4], 6.19.

`O=C(O)COc1cccc(-c2ocnc2-c2onc(-c3ccccc3)c2-c2ccccc2)c1` gave an Inhibition in the assay listed under Homo sapiens [2] of 36%. Besides, the pIC50 in the assay listed under Homo sapiens [1] was less than 4.14.

On to `O=C(O)CCCCCc1ocnc1-c1nc(-c2ccccc2)c(-c2ccccc2)o1`, for which the pIC50 in the assay filed under Homo sapiens [1] is 5.14.

`N#CCOc1cccc(-c2ocnc2-c2nc(-c3ccccc3)c(-c3ccccc3)o2)c1` registered an Inhibition in the assay filed under Homo sapiens [2] of 14%. Also, in the assay filed under Homo sapiens [1], the pIC50 was less than 4.12.

In turn, `O=C(O)COc1cccc(-c2ocnc2-c2nc(-c3ccccc3)c(-c3ccccc3)[nH]2)c1` showed a pIC50 in the assay filed under Homo sapiens [1] of 7.52.

`O=C(O)COc1cccc(-c2ccccc2-c2nc(-c3ccccc3)c(-c3ccccc3)o2)c1` showed a pIC50 in the assay listed under Homo sapiens [1] of 4.95.

As to `O=C(O)COc1cccc(-c2ocnc2-c2nc(-c3ccccc3)c(-c3ccccc3)s2)c1`, the negative logarithm of the IC50 (pIC50) in the assay filed under Homo sapiens [1] was 6.82.

`O=C(O)CCCOc1ccccc1-c1nc(-c2ccccc2)c(-c2ccccc2)o1` gave a pIC50 in the assay listed under Homo sapiens [1] of less than 4.12.

As to `O=C(O)COc1cccc(-c2ncoc2-c2nc(-c3ccccc3)c(-c3ccccc3)o2)c1`, the pIC50 in the assay filed under Homo sapiens [1] was 6.80.

`O=C(O)COc1ccc(-c2ocnc2-c2nc(-c3ccccc3)c(-c3ccccc3)o2)cc1` registered an Inhibition in the assay filed under Homo sapiens [2] of 44%. Also, the negative-log IC50 (pIC50) in the assay filed under Homo sapiens [1] is less than 4.14.

Consider `Cn1ncc(-c2nc(-c3ccccc3)c(-c3ccccc3)o2)c1-c1cccc(OCC(=O)O)c1`, for which the pIC50 in the assay filed under Homo sapiens [3] is 6.47; in the assay filed under Homo sapiens [4], 5.97.

`CCCCC[C@H](O)/C=C/[C@@H]1[C@H]2C/C(=C/CCCC(=O)O)O[C@H]2C[C@H]1O` [EPOPROSTENOL] gave a pIC50 in the assay listed under Homo sapiens [1] of 8.10.
